Experimental data: ChEMBL document CHEMBL1137710, “Synthesis and in vitro antitumor activity of new quinoxaline derivatives” (2009)

Experiments:
Format in all cases: functional
CAKI-1 = assay: Growth inhibition of human Caki1 cells after 48 hrs by sulforhodamine B assay; conditions: CAKI-1, 48 h
Method in brief: (§1)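 NCI 60-human-tumor-cell-line panel, with compounds tested over a 5-log dose range. Values are taken from dose-response curves as log10 molar concentrations: GI50 is 50% net growth inhibition, TGI is total growth inhibition, and LC50 is 50% net cell death.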

HCT-116 = assay: Growth inhibition of human HCT116 cells after 48 hrs by sulforhodamine B assay; conditions: HCT-116, 48 h; method in brief: as §1
OVCAR-5 = assay: Growth inhibition of human OVCAR5 cells after 48 hrs by sulforhodamine B assay; conditions: OVCAR-5, 48 h; method in brief: as §1
TK-10 = assay: Growth inhibition of human TK10 cells after 48 hrs by sulforhodamine B assay; conditions: TK-10, 48 h
Method in brief: (§2)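 Run in the NCI 60-human-tumour-cell-line panel, tested over a 5-log dose range. Dose–response curves gave three values per cell line, each as a log10 molar concentration: GI50 (50% inhibition of net cell growth), TGI (total inhibition of net growth) and LC50 (50% net cell death). The mean graph midpoint is the arithmetic mean over all lines, with insensitive lines entered at the highest concentration tested.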

COLO 205 = assay: Growth inhibition of human COLO205 cells after 48 hrs by sulforhodamine B assay; conditions: COLO 205, 48 h; method in brief: as §1
NCI-H522 = assay: Growth inhibition of human NCI-H522 cells after 48 hrs by sulforhodamine B assay; conditions: NCI-H522, 48 h; method in brief: as §1
U-251 = assay: Growth inhibition of human U251 cells after 48 hrs by sulforhodamine B assay; conditions: U-251, 48 h; method in brief: as §2
DU-145 = assay: Growth inhibition of human DU145 cells after 48 hrs by sulforhodamine B assay; conditions: DU-145, 48 h; method in brief: as §1
NCI-H322M = assay: Growth inhibition of human NCI-H322M cells after 48 hrs by sulforhodamine B assay; method in brief: as §1
SK-MEL-5 = assay: Growth inhibition of human SK-MEL-5 cells after 48 hrs by sulforhodamine B assay; conditions: SK-MEL-5, 48 h; method in brief: as §1
MDA-MB-435 = assay: Growth inhibition of human MDA-MB-435 cells after 48 hrs by sulforhodamine B assay; conditions: MDA-MB-435, 48 h; method in brief: as §1
MDA-MB-231 = assay: Growth inhibition of human MDA-MB-231 cells after 48 hrs by sulforhodamine B assay; conditions: MDA-MB-231, 48 h; method in brief: as §1
OVCAR-4 = assay: Growth inhibition of human OVCAR4 cells after 48 hrs by sulforhodamine B assay; conditions: OVCAR-4, 48 h; method in brief: as §1
NCI/ADR-RES = assay: Growth inhibition of human NCI/ADR-RES cells after 48 hrs by sulforhodamine B assay; method in brief: as §1
RXF 393 = assay: Growth inhibition of human RXF393 cells after 48 hrs by sulforhodamine B assay; conditions: RXF 393, 48 h; method in brief: as §1
PC-3 = assay: Growth inhibition of human PC3 cells after 48 hrs by sulforhodamine B assay; conditions: PC-3, 48 h; method in brief: as §1
SW-620 = assay: Growth inhibition of human SW620 cells after 48 hrs by sulforhodamine B assay; conditions: SW-620, 48 h; method in brief: as §2
OVCAR-8 = assay: Growth inhibition of human OVCAR8 cells after 48 hrs by sulforhodamine B assay; conditions: OVCAR-8, 48 h; method in brief: as §1
NCI-H460 = assay: Anticancer activity against human NCI-H460 cells assessed as cell growth at 100 uM after 48 hrs by sulforhodamine B assay; conditions: NCI-H460, 48 h, read-out: Activity
K562 = assay: Growth inhibition of human K562 cells after 48 hrs by sulforhodamine B assay; conditions: K562, 48 h; method in brief: as §1
A549 = assay: Growth inhibition of human A549 cells after 48 hrs by sulforhodamine B assay; conditions: A549, 48 h; method in brief: as §1
SK-MEL-28 = assay: Growth inhibition of human SK-MEL-28 cells after 48 hrs by sulforhodamine B assay; conditions: SK-MEL-28, 48 h; method in brief: as §1
LOX IMVI = assay: Growth inhibition of human LOXIMVI cells after 48 hrs by sulforhodamine B assay; method in brief: as §1
IGROV-1 = assay: Growth inhibition of human IGROV1 cells after 48 hrs by sulforhodamine B assay; conditions: IGROV-1, 48 h; method in brief: as §1
786-0 = assay: Growth inhibition of human 786-0 cells after 48 hrs by sulforhodamine B assay; conditions: 786-0, 48 h; method in brief: as §1
SF-295 = assay: Growth inhibition of human SF295 cells after 48 hrs by sulforhodamine B assay; conditions: SF-295, 48 h; method in brief: as §1
MCF7 = assay: Anticancer activity against human MCF7 cells assessed as cell growth at 100 uM after 48 hrs by sulforhodamine B assay; conditions: MCF7, 48 h, read-out: Activity
SF-268 = assay: Growth inhibition of human SF268 cells after 48 hrs by sulforhodamine B assay; conditions: SF-268, 48 h; method in brief: as §1
M14 = assay: Growth inhibition of human M14 cells after 48 hrs by sulforhodamine B assay; conditions: M14, 48 h; method in brief: as §1
[1] = Growth inhibition of human Hs 578T cells after 48 hrs by sulforhodamine B assay; method in brief: as §1
[2] = read-out: pLC50 (the source's name) (converted)

Nc1cc(N)c2nc(-c3ccccc3)c(Oc3ccc(Cl)c(Cl)c3)nc2c1
GI50 (CAKI-1): 15.8 µM | CC50 (CAKI-1; [2]): > 100 µM | TGI (CAKI-1; read-out: pTGI (converted)): > 100 µM | GI50 (HCT-116): 15.8 µM | LC50 (concentration causing 50% net cell death) (HCT-116): > 100 µM | TGI (HCT-116; read-out: pTGI (converted)): 47.9 µM | GI50 (OVCAR-5): 25.1 µM | CC50 (OVCAR-5; [2]): > 100 µM | TGI (OVCAR-5; read-out: pTGI (converted)): 58.9 µM | GI50 (TK-10): 24.5 µM | CC50 (TK-10; [2]): > 100 µM | TGI (TK-10; read-out: pTGI (converted)): 63.1 µM | GI50 (COLO 205): 20.4 µM | LC50 (50% net cell kill) (COLO 205): > 100 µM | TGI (COLO 205; read-out: pTGI (converted)): 67.6 µM | GI50 (NCI-H522): 8.32 µM | LC50 (NCI-H522): > 100 µM | TGI (NCI-H522; read-out: pTGI (converted)): 33.9 µM | GI50 (U-251): 12 µM | LC50 (50% net cell kill) (U-251): 83.2 µM | TGI (U-251; read-out: pTGI (converted)): 31.6 µM | GI50 (DU-145): 29.5 µM | CC50 (DU-145; [2]): > 100 µM | TGI (DU-145; read-out: pTGI (converted)): > 100 µM | GI50 (NCI-H322M): 21.4 µM | LC50 (NCI-H322M): > 100 µM | TGI (NCI-H322M; read-out: pTGI (converted)): 58.9 µM | GI50 (SK-MEL-5): 9.77 µM | CC50 (SK-MEL-5; [2]): 83.2 µM | TGI (SK-MEL-5; read-out: pTGI (converted)): 28.8 µM | GI50 (MDA-MB-435): 5.01 µM | CC50 (MDA-MB-435; [2]): 93.3 µM | TGI (MDA-MB-435; read-out: pTGI (converted)): 20.9 µM | GI50 (MDA-MB-231): 10.2 µM | CC50 (MDA-MB-231; [2]): 66.1 µM | TGI (MDA-MB-231; read-out: pTGI (converted)): 26.3 µM | GI50 (OVCAR-4): 33.1 µM | CC50 (OVCAR-4; [2]): > 100 µM | TGI (OVCAR-4; read-out: pTGI (converted)): > 100 µM | GI50 (NCI/ADR-RES): 11.7 µM | CC50 (NCI/ADR-RES; [2]): > 100 µM | TGI (NCI/ADR-RES; read-out: pTGI (converted)): 36.3 µM | GI50 (RXF 393): 6.03 µM | CC50 (RXF 393; [2]): > 100 µM | TGI (RXF 393; read-out: pTGI (converted)): 58.9 µM | GI50 (PC-3): 3.02 µM | CC50 (PC-3; [2]): > 100 µM | TGI (PC-3; read-out: pTGI (converted)): 14.5 µM | GI50 (SW-620): 9.77 µM | CC50 (SW-620; [2]): 91.2 µM | TGI (SW-620; read-out: pTGI (converted)): 30.2 µM | GI50 (OVCAR-8): 28.2 µM | CC50 (OVCAR-8; [2]): > 100 µM | TGI (OVCAR-8; read-out: pTGI (converted)): 89.1 µM | growth at 100 µM (NCI-H460): 0% | GI50 (K562): 3.55 µM | LC50 (K562): > 100 µM | TGI (K562; read-out: pTGI (converted)): > 100 µM | GI50 (A549): 18.2 µM | LC50 (A549): > 100 µM | TGI (A549; read-out: pTGI (converted)): 43.7 µM | GI50 (SK-MEL-28): 21.4 µM | CC50 (SK-MEL-28; [2]): > 100 µM | TGI (SK-MEL-28; read-out: pTGI (converted)): 64.6 µM | GI50 (LOX IMVI): 16.2 µM | LC50 (LOX IMVI): 72.4 µM | TGI (LOX IMVI; read-out: pTGI (converted)): 33.9 µM | GI50 (IGROV-1): 11.5 µM | CC50 (IGROV-1; [2]): 91.2 µM | TGI (IGROV-1; read-out: pTGI (converted)): 32.4 µM | GI50 (786-0): 12.6 µM | CC50 (786-0; [2]): > 100 µM | TGI (786-0; read-out: pTGI (converted)): 44.7 µM | GI50 (SF-295): 13.8 µM | LC50 (50% net cell kill) (SF-295): 69.2 µM | TGI (SF-295; read-out: pTGI (converted)): 30.9 µM | growth at 100 µM (MCF7): 2% | GI50 (SF-268): 17 µM | LC50 (SF-268): > 100 µM | TGI (SF-268; read-out: pTGI (converted)): 52.5 µM | GI50 (M14): 14.1 µM | CC50 (M14; [2]): > 100 µM | TGI (M14; read-out: pTGI (converted)): 70.8 µM | GI50 [1]: 10.7 µM | CC50 [1, 2]: > 100 µM | TGI ([1]; read-out: pTGI (converted)): 33.9 µM
